Calls of active or inactive are those of the source. The calls are words filed in the database; no cut-off is given here. Numbered stars: 1 amine (or outer) side, 2 acyl side, 3 side chain; on linkers, the order of the positions; unused ones are H or OH. Square brackets hold non-standard residues; d marks the D form. Peptide text beside a SMILES is read from it. * marks the point of attachment. X1 = CCC(=O)C[C@@H](O)C[C@@H](C)C[C@H](N[*:1])C(=O)[*:2]; Hexenoyl(2E,4S-Me) = CC[C@H](C)/C=C/C(=O)*; Leu(3R-OH) = CC(C)[C@@H](O)[C@H](N)C(=O)O; Pro(4S-Me) = C[C@@H]1CN[C@H](C(=O)O)C1; NH((S)CH(CH3)CH2NHMe) = CNC[C@H](C)N*; Aib = CC(C)(N)C(=O)O; βAla = NCCC(=O)O
What was measured:
[1] = target: T1, mTORC1 (Homo sapiens) (UniProt P42345+Q8N122+Q9BVC4); test: Inhibition of mTORC1 signalling in human MDA-MB-231 cells assessed as reduction in 4E-BP1 phosphorylation at T37/46 residue at 100 nM measured after 2 hrs by immunoblot analysis; assay type: cell-based
T1 sequence (Q8N122 whole entry, looked up, other chains not shown): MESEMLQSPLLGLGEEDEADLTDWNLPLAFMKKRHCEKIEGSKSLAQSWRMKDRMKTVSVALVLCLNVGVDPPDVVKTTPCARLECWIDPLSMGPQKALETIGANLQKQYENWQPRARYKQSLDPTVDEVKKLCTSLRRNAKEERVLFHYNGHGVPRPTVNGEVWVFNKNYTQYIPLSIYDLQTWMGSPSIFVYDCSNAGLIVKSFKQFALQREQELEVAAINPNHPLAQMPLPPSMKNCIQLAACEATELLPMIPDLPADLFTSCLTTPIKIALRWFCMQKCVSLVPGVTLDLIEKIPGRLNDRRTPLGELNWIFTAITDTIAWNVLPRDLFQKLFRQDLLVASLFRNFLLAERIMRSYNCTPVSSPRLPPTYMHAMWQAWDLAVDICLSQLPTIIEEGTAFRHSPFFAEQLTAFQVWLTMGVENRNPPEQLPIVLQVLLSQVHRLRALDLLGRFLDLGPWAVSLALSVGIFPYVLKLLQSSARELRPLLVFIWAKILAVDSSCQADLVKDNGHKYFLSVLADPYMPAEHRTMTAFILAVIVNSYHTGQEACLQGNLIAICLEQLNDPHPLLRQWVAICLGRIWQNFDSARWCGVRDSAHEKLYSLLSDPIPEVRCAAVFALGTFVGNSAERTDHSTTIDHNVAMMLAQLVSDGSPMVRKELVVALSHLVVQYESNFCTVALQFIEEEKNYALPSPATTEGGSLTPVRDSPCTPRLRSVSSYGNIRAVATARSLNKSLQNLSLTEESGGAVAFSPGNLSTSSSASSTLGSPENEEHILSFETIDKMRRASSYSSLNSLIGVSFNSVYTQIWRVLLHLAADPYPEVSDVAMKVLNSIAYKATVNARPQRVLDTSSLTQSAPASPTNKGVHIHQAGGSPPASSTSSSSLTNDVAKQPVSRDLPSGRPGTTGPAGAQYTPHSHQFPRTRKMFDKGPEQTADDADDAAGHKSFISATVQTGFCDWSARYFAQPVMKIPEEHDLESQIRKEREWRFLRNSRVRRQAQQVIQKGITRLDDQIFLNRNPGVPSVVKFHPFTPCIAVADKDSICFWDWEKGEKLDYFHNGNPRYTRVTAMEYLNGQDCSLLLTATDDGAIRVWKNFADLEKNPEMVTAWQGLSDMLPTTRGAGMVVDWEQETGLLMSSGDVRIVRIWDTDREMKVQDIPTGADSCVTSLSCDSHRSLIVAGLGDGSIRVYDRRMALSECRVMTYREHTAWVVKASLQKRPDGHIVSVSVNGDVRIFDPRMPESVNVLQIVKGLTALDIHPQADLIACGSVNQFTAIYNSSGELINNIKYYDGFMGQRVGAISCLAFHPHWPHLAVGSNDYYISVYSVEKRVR
T1 sequence (Q9BVC4 whole entry, looked up, other chains not shown): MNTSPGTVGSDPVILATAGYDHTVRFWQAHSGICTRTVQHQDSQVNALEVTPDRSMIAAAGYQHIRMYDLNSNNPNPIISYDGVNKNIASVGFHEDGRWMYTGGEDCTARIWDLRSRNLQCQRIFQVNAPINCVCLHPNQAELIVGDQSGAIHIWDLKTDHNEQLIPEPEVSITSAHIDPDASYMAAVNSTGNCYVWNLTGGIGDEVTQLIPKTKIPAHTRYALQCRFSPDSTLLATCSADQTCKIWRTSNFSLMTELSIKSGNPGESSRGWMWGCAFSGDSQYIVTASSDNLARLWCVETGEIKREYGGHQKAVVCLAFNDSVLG
How it was run: (§1)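 Cells were exposed to 100 nM compound or DMSO for 2, 6 or 18 h, then scraped and lysed with PMSF, Na3VO4 and protease inhibitors. Lysate (10 μg protein) ran on 10% Bis-Tris SDS-PAGE and went to PVDF. Blots were probed 1:1000 for phospho and total AKT (S473), S6K (T389), RPS6 (S235/236) and 4E-BP1 (T37/46), plus GAPDH. IRDye secondaries; infrared imaging; two independent experiments.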

[2] = target: T1, mTORC1 (Homo sapiens); test: Inhibition of mTORC1 signalling in human MDA-MB-453 cells assessed as reduction in RPS6 phosphorylation at S235/236 residue at 100 nM measured at 6 hrs by immunoblot analysis relative to control; assay type: cell-based; how it was run: as §1
[3] = target: T1, mTORC1 (Homo sapiens); test: Inhibition of mTORC1 signalling in human MDA-MB-453 cells assessed as reduction in RPS6 phosphorylation at S235/236 residue at 100 nM measured at 2 hrs by immunoblot analysis; assay type: cell-based; how it was run: as §1
[4] = tested on: MDA-MB-453; test: Antiproliferative activity against human MDA-MB-453 cells at 0.01 to 100 nM incubated for 48 hrs by sulforhodamine B assay; assay type: functional, cell-based
How it was run: (§2)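 IMEM with 5% FBS and 0.3% gentamicin; cells used within 4 months of thaw. After seeding at set densities and adhering, cells got compound or DMSO vehicle for 48 h, then were fixed and SRB-stained, with A560 read. GI50 (50% proliferation inhibition vs vehicle) came from non-linear regression of concentration-response curves; three independent experiments, each in triplicate.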

[5] = tested on: MDA-MB-453; test: Antiproliferative activity against human MDA-MB-453 cells at > 1 uM incubated for 48 hrs by sulforhodamine B assay; assay type: functional, cell-based; how it was run: as §2
[6] = target: T1, mTORC1 (Homo sapiens); test: Inhibition of mTORC1 signalling in human MDA-MB-231 cells assessed as reduction in ribosomal protein S6 kinase phosphorylation at T389 residue at 100 nM measured after 2 to 18 hrs by immunoblot analysis relative to control; assay type: cell-based; how it was run: as §1
[7] = tested on: SUM185PE; test: Antiproliferative activity against human SUM185PE cells at 0.01 to 100 nM incubated for 48 hrs by sulforhodamine B assay; assay type: functional, cell-based; how it was run: as §2
[8] = tested on: HCC1937; test: Antiproliferative activity against human HCC1937 cells up to 100 nM incubated for 48 hrs by sulforhodamine B assay; assay type: functional, cell-based
How it was run: (§3)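 Cells (RPMI-1640 with 5% FBS, 0.5% gentamicin; used within 4 months of thaw) were seeded at set densities, allowed to adhere, then treated 48 h with compound or DMSO vehicle. Cells were fixed and SRB-stained, with absorbance read at 560 nm. GI50 vs vehicle was taken by non-linear regression; three independent experiments, each in triplicate.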

[9] = tested on: MDA-MB-231; test: Antiproliferative activity against human MDA-MB-231 cells at > 1 uM incubated for 48 hrs by sulforhodamine B assay; assay type: functional, cell-based; how it was run: as §2
[10] = target: T1, mTORC1 (Homo sapiens); test: Inhibition of mTORC1 signalling in human MDA-MB-453 cells assessed as induction of AKT phosphorylation at S473 residue at 100 nM measured within 18 hrs by immunoblot analysis relative to control; assay type: cell-based; how it was run: as §1
[11] = tested on: MDA-MB-453; test: Antiproliferative activity against human MDA-MB-453 cells at 1 to 100 nM incubated for 48 hrs by sulforhodamine B assay; assay type: functional, cell-based; how it was run: as §2
[12] = target: T1, mTORC1 (Homo sapiens); test: Inhibition of mTORC1 signalling in human MDA-MB-453 cells assessed as reduction in 4E-BP1 phosphorylation at T37/46 residue at 100 nM measured after 2 hrs by immunoblot analysis; assay type: cell-based; how it was run: as §1
[13] = target: T1, mTORC1 (Homo sapiens); test: Inhibition of mTORC1 signalling in human MDA-MB-453 cells assessed as reduction in ribosomal protein S6 kinase phosphorylation at T389 residue at 100 nM measured within 2 hrs by immunoblot analysis relative to control; assay type: cell-based; how it was run: as §1
[14] = tested on: HCC1806; test: Antiproliferative activity against human HCC1806 cells up to 100 nM incubated for 48 hrs by sulforhodamine B assay; assay type: functional, cell-based; how it was run: as §3
[15] = target: T1, mTORC1 (Homo sapiens); test: Inhibition of mTORC1 signalling in human MDA-MB-231 cells assessed as reduction in RPS6 phosphorylation at S235/236 residue at 100 nM measured after 2 to 18 hrs by immunoblot analysis relative to control; assay type: cell-based; how it was run: as §1
[16] = tested on: HCC1937; test: Antiproliferative activity against human HCC1937 cells at >1 uM incubated for 48 hrs by sulforhodamine B assay; assay type: functional, cell-based; how it was run: as §3
[17] = target: T1, mTORC1 (Homo sapiens); test: Inhibition of mTORC1 signalling in human MDA-MB-231 cells assessed as induction of AKT phosphorylation at S473 residue at 100 nM measured within 18 hrs by immunoblot analysis relative to control; assay type: cell-based; how it was run: as §1
[18] = tested on: MDA-MB-231; test: Antiproliferative activity against human MDA-MB-231 cells up to 100 nM incubated for 48 hrs by sulforhodamine B assay; assay type: functional, cell-based; how it was run: as §2
[19] = tested on: BT-549; test: Antiproliferative activity against human BT549 cells up to 100 nM incubated for 48 hrs by sulforhodamine B assay; assay type: functional, cell-based; how it was run: as §3
[20] = tested on: BT-549; test: Antiproliferative activity against human BT549 cells at >1 uM incubated for 48 hrs by sulforhodamine B assay; assay type: functional, cell-based; how it was run: as §3
[21] = tested on: SUM185PE; test: Antiproliferative activity against human SUM185PE cells at 1 to 100 nM incubated for 48 hrs by sulforhodamine B assay; assay type: functional, cell-based; how it was run: as §2
[22] = tested on: HCC1806; test: Antiproliferative activity against human HCC1806 cells at >1 uM incubated for 48 hrs by sulforhodamine B assay; assay type: functional, cell-based; how it was run: as §3

Question: Which inhibition [1] does the source give for `CCC(=O)C[C@@H](O)C[C@@H](C)C[C@H](NC(=O)[C@@H]1C[C@H](C)CN1C(=O)/C=C/[C@@H](C)CC)C(=O)N[C@H](C(=O)NC(C)(C)C(=O)N[C@@H](CC(C)C)C(=O)N[C@@H](CC(C)C)C(=O)NC(C)(C)C(=O)NC(C)(C)C(=O)NCCC(=O)N[C@@H](C)CNC)[C@H](O)C(C)C` ({Hexenoyl(2E,4S-Me)}-[Pro(4S-Me)][X1][Leu(3R-OH)][Aib]LL[Aib][Aib][βAla]-{NH((S)CH(CH3)CH2NHMe)}) here?
Answer: inactive

Question: What about the inhibition [2] of the same compound?
Answer: 100%

Question: And the inhibition [3]?
Answer: Active

Question: And the inhibition [4]?
Answer: Active

Question: What about the Activity [5] of the same compound?
Answer: Active

Question: What about the inhibition [6] of the same compound?
Answer: inactive

Question: What about the inhibition [7] of the same compound?
Answer: Active

Question: And the Activity [8]?
Answer: inactive

Question: And the Activity [9]?
Answer: Active

Question: What about the inhibition [10] of the same compound?
Answer: Active

Question: And the Activity [11]?
Answer: Active

Question: And the inhibition [12]?
Answer: Active

Question: And the inhibition [13]?
Answer: 100%

Question: What about the Activity [14] of the same compound?
Answer: inactive

Question: What about the inhibition [15] of the same compound?
Answer: inactive

Question: What about the Activity [16] of the same compound?
Answer: Active

Question: What about the inhibition [17] of the same compound?
Answer: inactive

Question: What about the Activity [18] of the same compound?
Answer: inactive

Question: What about the Activity [19] of the same compound?
Answer: inactive

Question: What about the Activity [20] of the same compound?
Answer: Active

Question: What about the Activity [21] of the same compound?
Answer: Active

Question: What about the Activity [22] of the same compound?
Answer: Active
